Consider seven compounds from ChEMBL document CHEMBL1127473, “Estrone sulfamates: potent inhibitors of estrone sulfatase with therapeutic potential” (J Med Chem, 1994).

In assay [1] the target is T1, Steryl-sulfatase (Homo sapiens) (UniProt P08842).
T1 sequence (whole entry): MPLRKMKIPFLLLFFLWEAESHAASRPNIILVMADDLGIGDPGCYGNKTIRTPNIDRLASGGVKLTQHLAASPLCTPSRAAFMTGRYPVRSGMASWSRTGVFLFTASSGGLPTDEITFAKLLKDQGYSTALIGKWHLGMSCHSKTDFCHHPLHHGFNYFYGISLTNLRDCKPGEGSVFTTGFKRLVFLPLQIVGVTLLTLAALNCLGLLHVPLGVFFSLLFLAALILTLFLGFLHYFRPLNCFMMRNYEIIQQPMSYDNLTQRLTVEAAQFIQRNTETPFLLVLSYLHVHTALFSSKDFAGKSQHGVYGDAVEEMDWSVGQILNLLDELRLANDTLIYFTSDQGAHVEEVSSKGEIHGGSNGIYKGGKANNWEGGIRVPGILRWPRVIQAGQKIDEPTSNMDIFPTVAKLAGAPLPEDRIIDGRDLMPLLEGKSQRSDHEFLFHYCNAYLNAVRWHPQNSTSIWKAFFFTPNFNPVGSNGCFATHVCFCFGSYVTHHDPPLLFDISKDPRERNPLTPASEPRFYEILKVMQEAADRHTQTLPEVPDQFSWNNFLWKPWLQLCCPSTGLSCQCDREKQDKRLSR
Description: Tested for inhibition of estrone sulfatase in MCF-7 breast cancer cells using 2 nM substrate concentration at 0.1 uM. The format is cell-based. The following applies: MCF7.

In assay [2] the target is T2, Steryl-sulfatase (Homo sapiens, UniProt P08842).
T2 sequence (P08842 whole entry): T1 sequence (whole entry)
Description: Tested for inhibition of estrone sulfatase in placental microsomal preparation (100000 g pellet) using substrate concentration of 20 uM. The format is microsomes, Placenta. The gist of the method: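 Placental microsomal preparation (100 000-g pellet) assayed with saturating [3H]estrone sulfate substrate (20 μM); IC50 derived for sulfatase inhibition.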

Assay [3] addresses T1, Steryl-sulfatase (Homo sapiens). Description: Tested for inhibition of estrone sulfatase in MCF-7 breast cancer cells using 2 nM substrate concentration at 1 uM. The format is cell-based. The following applies: MCF7.
The target is the same in assay [4]. Description: Tested for inhibition of estrone sulfatase in MCF-7 breast cancer cells using 2 nM substrate concentration at 10 uM. The class given is cell-based. The following applies: MCF7.
Assay [5] has the same target. Description: Tested for enzyme activity recovered after 20h in MCF-7 breast cancer cells at 1 uM. The following applies: MCF7.
The target is the same in assay [6]. The following applies: MCF7; 1 uM.
The target is the same in assay [7]. Description: Tested for inhibition of estrone sulfatase in MCF-7 breast cancer cells using 2 nM substrate concentration at 1 uM; NI=No inhibition. The format is cell-based. The following applies: MCF7.
Assay [8] has the same target. The assay can be described thus: Tested for inhibition of estrone sulfatase in MCF-7 breast cancer cells using 2 nM substrate concentration at 10 uM; NI=No inhibition. The format is cell-based. The following applies: MCF7.

The source made the active and inactive calls. No cut-off for these calls is given here. Where only a bound is given, the exact number is not on record here.

`CSP(=O)(O)Oc1ccc2c(c1)CC[C@@H]1[C@@H]2CC[C@]2(C)C(=O)CC[C@@H]12`: the values for the inhibition in assay [1], in assay [3] and in assay [4] were 52%, 74% and 96%, respectively. The 50% inhibitory concentration (IC50) in assay [2] worked out at 43 µM.
The compound `CNS(=O)(=O)Oc1ccc2c(c1)CCC1[C@@H]2CC[C@]2(C)C(=O)CC[C@@H]12` (single isomer, unassigned) displayed a % activity recovered in assay [5] of more than 50%. For the same compound, the inhibition in assay [3] turned out to be 87%; in assay [4] it was 93%.
As for `CNS(=O)(=O)Oc1ccc2c(c1)CCCC2`, the inhibition in assay [4] came to 22%.
`CN(C)S(=O)(=O)Oc1ccc2c(c1)CCC1[C@@H]2CC[C@]2(C)C(=O)CC[C@@H]12` (single isomer, unassigned): the results for the inhibition in assay [1], in assay [3] and in assay [4] were 79%, 87% and 90%, respectively. The compound also registered a % activity recovered in assay [5] of 80%.
For the compound `C[C@]12CC[C@@H]3c4ccc(OS(N)(=O)=O)cc4CCC3[C@@H]1CCC2=O` (single isomer, unassigned) [EMATE], the inhibition in assay [1], in assay [3] and in assay [4] was more than 99% in each case. Further, in assay [6], the “% activity recovered” value is “inactive”. The same compound returned an IC50 in assay [2] of 0.08 µM.
Take `CN(C)S(=O)(=O)Oc1ccc2c(c1)CCCC2`: the inhibition result in assay [7] and in assay [8] was “inactive” each time.
With `NS(=O)(=O)Oc1ccc2c(c1)CCCC2`, the values for the inhibition in assay [3] and in assay [4] were 47% and 97%, respectively.

Broadly, the inhibition is the share of the control response that was lost under treatment. As a reminder, the IC50 is the concentration that gives 50% inhibition. Higher therefore signals lower potency.
